Measurements from ChEMBL document CHEMBL1131244, “New alkenyldiarylmethanes with enhanced potencies as anti-HIV agents which act as non-nucleoside reverse transcriptase inhibitors” (J Med Chem, 1998).

Columns and labels:
CCRF-CEM = test: The compound is evaluated for the cytotoxic concentration for the mock-infected CEM cells; format: functional; conditions: Homo sapiens
In short: (§1)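 XTT cytoprotection assay in CEM-SS cells infected with HIV-1 RF, with uninfected cultures for cytotoxicity, in presence of fetal calf serum. Data as percent of uninfected drug-free control. EC50 is 50% protection from cytopathicity; CC50 is 50% cell death in uninfected cells; TI = CC50/EC50. Triplicates on each of two sister plates, plate EC50s averaged. Confirmed by supernatant RT and p24.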

CEM-SS [1] = test: Inhibitory concentration for cytopathicity of HIV-1 RF in CEM-SS cells; NA means there was no observed inhibition of HIV-1 cytopathicity up to the cytotoxic concentration in uninfected cells.; format: functional, cell-based; in short: as §1
[2] = target: Human immunodeficiency virus type 1 reverse transcriptase (Human immunodeficiency virus 1, UniProt Q72547); test: Inhibitory activity against human immunodeficiency virus (HIV) - 1 reverse transcriptase with rCdG as the template primer
In short: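 Reactions stopped with ice-cold 10% trichloroacetate, filtered through GF/C membrane, washed with ethanol, radiolabel counted by Cerenkov counting. AZTTP and nevirapine as positive controls; IC50 reported.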

CEM-SS [3] = test: Inhibitory concentration for cytopathicity of HIV-1 in CEM-SS cells; format: functional, cell-based; conditions: Homo sapiens; in short: as §1
CEM-SS [4] = test: The compound is evaluated for the therapeutic index, which is the CC50 divided by the EC50.; format: functional; in short: as §1

Row | IC50 [2] [µM] | EC50 (CEM-SS [3]) [µM] | Structure (SMILES) | CC50 (CCRF-CEM) [µM] | EC50 (CEM-SS [1]) | TI (CEM-SS [4])
1 | > 100 | – | COC=C(c1cc(Br)c(OC)c(C(=O)OC)c1)c1cc(Br)c(OC)c(C(=O)OC)c1 | 22 | Not Active | –
2 | > 100 | 180 | COc1c(Cl)cc(C(=CCCCC(=O)O)c2cc(Cl)c(OC)c(C(=O)O)c2)cc1C(=O)O | > 316 | – | 1.7
3 | > 100 | – | CC1(C)OC(=O)c2cc(C(=CCCO)c3cc(Cl)c4c(c3)C(=O)OC(C)(C)O4)cc(Cl)c2O1 | 18.8 | Not Active | –
4 | > 100 | – | CC1(C)OC(=O)c2cc(C(=CCCBr)c3cc(Cl)c4c(c3)C(=O)OC(C)(C)O4)cc(Cl)c2O1 | 176 | Not Active | –
5 | > 100 | – | COc1c(Cl)cc(C(=CCC(=O)O)c2cc(Cl)c(OC)c(C(=O)O)c2)cc1C(=O)O | > 316 | Not Active | –
6 | > 100 | – | COC(=O)c1cc(C(=CCCCC(=O)O)c2cc(Cl)c(OC)c(C(=O)OC)c2)cc(Cl)c1OC | 100 | Not Active | –

Row | Structure (SMILES) | IC50 [2] [µM] | EC50 (CEM-SS [3]) [µM] | CC50 (CCRF-CEM) [µM] | EC50 (CEM-SS [1]) | TI (CEM-SS [4])
7 | CCCCCC1OC1(c1cc(Br)c(OC)c(C(=O)OC)c1)c1cc(Br)c(OC)c(C(=O)OC)c1 (centres undefined) | 5.6 | – | > 100 | Not Active | –
8 | COC(=O)C=C(c1cc(Cl)c(OC)c(C(=O)OC)c1)c1cc(Cl)c(OC)c(C(=O)OC)c1 | 16 | – | 25 | Not Active | –
9 | CCCCCC=C(c1cc(I)c(OC)c(C(=O)OC)c1)c1cc(I)c(OC)c(C(=O)OC)c1 | 11 | – | > 316 | Not Active | –
10 | CCCCCC=C(c1ccc(OC)c(C(=O)OC)c1)c1ccc(OC)c(C(=O)OC)c1 | 3.2 | – | 14 | Not Active | –
11 | COC(=O)c1cc(C(=CCCN)c2cc(Cl)c(OC)c(C(=O)OC)c2)cc(Cl)c1OC | 63 | – | 15 | Not Active | –
